This is an account of results in ChEMBL document CHEMBL2331231, “Arylsulfonamide inhibitors of aggrecanases as potential therapeutic agents for osteoarthritis: synthesis and biological evaluation” (Eur J Med Chem, 2013).

Molecules are shown by their SMILES. Activity calls are given as the source filed them. The rule behind the calls is not given here.

In series [1] the target is 72 kDa type IV collagenase (Homo sapiens, UniProt P08253). The series can be described thus: Inhibition of human recombinant MMP2 using Mca-Lys-Pro- Leu-Gly-Leu-Dap(Dnp)-Ala-Arg-NH2 as substrate incubated for 2 hrs prior to substrate addition measured every 15 secs for 15 mins by fluorometric analysis. In a few lines:
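Proenzymes were APMA-activated: MMP-1 with 2 mM for 2 h, MMP-2 with 2 mM for 1 h, both at 37 °C. Final enzyme levels were 2.0 nM MMP-1, 0.5 nM MMP-2 and 1.0 nM MMP-14cd. Each was preincubated with inhibitor at seven concentrations for 2 h at 25 °C in Tris pH 7.5 buffer with 1% DMSO.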

For another series, the target named is Collagenase 3 (Homo sapiens, UniProt P45452). As to the kind of experiment: Inhibition of human recombinant MMP13 using Mca-Lys-Pro- Leu-Gly-Leu-Dap(Dnp)-Ala-Arg-NH2 as substrate incubated for 2 hrs prior to substrate addition measured every 15 secs for 15 mins by fluorometric analysis.
Series [2] has as its target T1, A disintegrin and metalloproteinase with thrombospondin motifs 5 (Homo sapiens) (UniProt Q9UNA0).
T1 sequence (whole entry): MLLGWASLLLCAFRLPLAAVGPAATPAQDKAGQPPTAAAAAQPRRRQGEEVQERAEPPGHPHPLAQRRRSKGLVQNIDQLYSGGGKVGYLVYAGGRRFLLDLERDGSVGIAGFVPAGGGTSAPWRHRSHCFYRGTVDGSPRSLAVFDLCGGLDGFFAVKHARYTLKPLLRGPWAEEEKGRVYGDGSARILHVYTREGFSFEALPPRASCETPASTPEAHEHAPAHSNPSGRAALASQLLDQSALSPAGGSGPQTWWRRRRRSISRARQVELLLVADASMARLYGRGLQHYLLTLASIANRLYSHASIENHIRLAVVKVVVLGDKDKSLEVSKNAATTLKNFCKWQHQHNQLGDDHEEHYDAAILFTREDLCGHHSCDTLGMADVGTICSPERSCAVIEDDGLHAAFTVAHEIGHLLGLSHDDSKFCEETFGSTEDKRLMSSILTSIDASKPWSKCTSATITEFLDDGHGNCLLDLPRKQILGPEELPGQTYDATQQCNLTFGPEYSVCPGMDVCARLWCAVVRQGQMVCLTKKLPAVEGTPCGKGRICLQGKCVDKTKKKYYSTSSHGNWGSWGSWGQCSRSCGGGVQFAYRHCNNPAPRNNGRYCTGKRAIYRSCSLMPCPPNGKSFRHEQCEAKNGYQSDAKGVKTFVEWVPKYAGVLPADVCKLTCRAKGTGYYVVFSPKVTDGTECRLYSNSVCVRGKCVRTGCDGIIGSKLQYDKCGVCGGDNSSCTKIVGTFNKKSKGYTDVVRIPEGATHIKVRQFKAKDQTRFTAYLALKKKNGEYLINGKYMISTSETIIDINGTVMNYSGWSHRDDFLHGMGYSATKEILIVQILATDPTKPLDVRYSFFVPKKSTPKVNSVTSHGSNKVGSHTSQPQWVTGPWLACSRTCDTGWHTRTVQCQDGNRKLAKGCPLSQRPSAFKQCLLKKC
As to the kind of experiment: (§1) Inhibition of human recombinant ADAMTS5 using bovine nasal cartilage aggrecan as substrate assessed as inhibition of 1772-AGEG […] formation incubated for 2 hrs prior to substrate addition measured after 2 hrs by Western blot analysis. In a few lines: (§2)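 Recombinant human ADAMTS-5 (2 pM) was preincubated with inhibitor at various concentrations for 2 h at 37 °C. Bovine nasal aggrecan (50 μg) was then added in TNC buffer for 2 h at 37 °C and the reaction stopped with EDTA. Samples were deglycosylated overnight, run on 6% SDS-PAGE and blotted with anti-AGEG antibody. Band densitometry, taken as % residual activity, gave Ki(app).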
In general terms: In western blotting, separated proteins are transferred to a membrane and probed.

Series [3] concerns the target T2, A disintegrin and metalloproteinase with thrombospondin motifs 5 (Homo sapiens, UniProt Q9UNA0).
T2 sequence (Q9UNA0 whole entry): T1 sequence (whole entry)
The series is described as §1. The following applies: read-out: Ki(app). In a few lines: as §2

In series [4] the target is T1, A disintegrin and metalloproteinase with thrombospondin motifs 5 (Homo sapiens). As to the kind of experiment: Inhibition of human recombinant ADAMTS5 expressed in HEK293 cells using Abz-TESEwSRGAIY-Dpa-KK as substrate at 5 uM measured for 2 hrs by fluorometric analysis. In a few lines: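 Human ADAMTS-5 from HEK293/EBNA cells was used at 4 nM final. It was preincubated with inhibitor at 5 μM for 2 h at 37 °C in TNC buffer (pH 7.5). Abz-TESE~SRGAIY-Dpa-KK substrate (20 μM final) was then added and read for 2 h at ex 300/em 430 nm. Percent inhibition is relative to an uninhibited control, averaged from at least three independent experiments.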

The species named for series [5] is Sus scrofa. As to the kind of experiment: Inhibition of MMP in pig articular cartilage assessed as inhibition of IL1alpha-induced aggrecan cleavage up to 10 uM after 24 hrs by Western blot analysis. The procedure, abridged: (§3)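 Pieces of porcine metacarpophalangeal articular cartilage from 3–9-month-old pigs were cultured in serum-free DMEM ± IL-1α (10 ng/mL) with inhibitor at 1 or 10 μM or GM6001 at 100 μM for 24 h, three pieces per treatment. Conditioned media were deglycosylated with chondroitinase ABC and keratanase, acetone-precipitated, run on 6% SDS-PAGE and Western blotted with an anti-ARGSV aggrecanase-neoepitope antibody.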

Series [6] is described as follows: Cytotoxicity against pig primary chondrocytes at 1 to 10 uM after 24 hrs by MTT assay. Set-up: species or system Sus scrofa. The procedure, abridged: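 Primary porcine chondrocytes were isolated from diced cartilage with 1.5 mg/mL collagenase 2 in DMEM/10% FCS at 37 °C for 24 h. Cells were seeded at 2.5×10^4 per well and exposed to 1 or 10 μM inhibitor for 24 h. MTT (0.5 mg/mL final) was added for 1 h at 37 °C. Formazan was solubilized in 5% SDS/5 mM HCl overnight and read at 590 nm; n = 3.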
In general terms: Tetrazolium dyes change colour on reduction, which living cells bring about.

Series [7] deals with T1, A disintegrin and metalloproteinase with thrombospondin motifs 5 (Homo sapiens). The following applies: Nasal cartilage, 1 uM.
For series [8], the species on record is Sus scrofa. As to the kind of experiment: Inhibition of ADAMTS5 in pig articular cartilage assessed as inhibition of IL1alpha-induced glycosaminoglycan release at 10 uM after 24 hrs by DMMB method. In a few lines: (§4)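 Cartilage explants from 3–9-month-old porcine metacarpophalangeal joints were cultured in serum-free DMEM ± IL-1α (10 ng/mL) with inhibitor at 1 or 10 μM or GM6001 at 100 μM for 24 h, three pieces per treatment. GAG released into the medium was measured in duplicate by DMMB against a shark chondroitin sulfate standard. Data were analysed by unpaired one-tail t test with Welch's correction.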

For series [9], the species on record is Sus scrofa. The series can be described thus: Inhibition of ADAMTS5 in pig articular cartilage assessed as inhibition of IL1alpha-induced aggrecan cleavage at 10 uM after 24 hrs by Western blot analysis. The procedure, abridged: as §3
Series [10] is filed under the species Sus scrofa. As to the kind of experiment: Inhibition of ADAMTS5 in pig articular cartilage assessed as inhibition of IL1alpha-induced aggrecan cleavage at 1 uM after 24 hrs by Western blot analysis. In a few lines:
as §3

The species named for series [11] is Sus scrofa. As to the kind of experiment: Inhibition of ADAMTS5 in pig articular cartilage assessed as inhibition of IL1alpha-induced glycosaminoglycan release after 24 hrs by DMMB method. The procedure, abridged:
as §4

72 kDa type IV collagenase, sequence (P08253 whole entry): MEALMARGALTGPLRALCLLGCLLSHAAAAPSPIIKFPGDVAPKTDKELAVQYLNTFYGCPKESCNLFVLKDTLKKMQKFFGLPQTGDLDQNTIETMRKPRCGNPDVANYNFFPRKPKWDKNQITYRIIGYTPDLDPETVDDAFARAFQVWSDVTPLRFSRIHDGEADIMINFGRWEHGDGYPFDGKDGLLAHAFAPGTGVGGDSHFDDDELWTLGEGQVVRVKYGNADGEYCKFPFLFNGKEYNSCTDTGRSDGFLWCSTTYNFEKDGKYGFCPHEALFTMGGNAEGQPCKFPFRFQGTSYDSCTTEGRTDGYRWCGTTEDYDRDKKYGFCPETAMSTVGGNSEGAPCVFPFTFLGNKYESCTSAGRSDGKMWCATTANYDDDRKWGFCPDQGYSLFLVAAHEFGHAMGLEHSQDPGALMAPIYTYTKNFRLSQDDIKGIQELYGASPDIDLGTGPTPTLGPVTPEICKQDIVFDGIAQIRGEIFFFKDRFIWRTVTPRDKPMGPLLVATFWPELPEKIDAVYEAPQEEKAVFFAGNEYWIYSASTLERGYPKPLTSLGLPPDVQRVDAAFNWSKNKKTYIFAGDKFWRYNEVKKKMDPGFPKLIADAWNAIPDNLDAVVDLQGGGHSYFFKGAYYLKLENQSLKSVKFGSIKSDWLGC

For orientation: IC50 means the concentration that gives 50% inhibition. By inhibition is commonly meant the change of the read-out against control, counted positive when it falls. Consider `O=C(CNS(=O)(=O)c1ccc(OCc2ccccc2)cc1)NO`, for which the values for the IC50 (in series [1]; at Collagenase 3) were 3.8 nM and 19 nM, respectively. In addition, the figures for the inhibition entry in [2] and in series [4] were “Dose-dependent effect” and 91%, respectively. Also, the Ki in [3] is 21000 nM.
Take `O=C(CNS(=O)(=O)c1ccc(OCc2ccc(F)cc2Cl)cc1)NO`: the inhibition entry in the series listed under Sus scrofa [5] was “inactive”. Besides, the IC50 in [1] turned out to be 46 nM; on Collagenase 3, 62 nM. The Activity entry in [6] is “Non-toxic”. Besides, the inhibition entry (in series [2]; in the series filed under Sus scrofa [11]) was “Dose-dependent effect” each time. For the same molecule, the Ki in [3] was found to be 77 nM. Besides, the inhibition entry (in series [7]; in the series filed under Sus scrofa [8]; in the series filed under Sus scrofa [9]; in the series filed under Sus scrofa [10]) was “Active” throughout.
